These results are taken from ChEMBL document CHEMBL1125361, “Effect of modification of the basic residues of dynorphin A-(1-13) amide on kappa opioid receptor selectivity and opioid activity” (J Med Chem, 1992).

Assay [1] addresses Kappa-type opioid receptor (Cavia porcellus, UniProt P41144). The assay is described as follows: Inhibition of [3H]- bremazocine to opioid receptor kappa of guinea pig […] membranes was determined. In outline: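 Guinea pig cerebellar membranes labelled with [3H]bremazocine at 4 °C with bestatin and 100 nM DAMGO present. Nonspecific binding defined with 1 μM Dyn A-(1-13)NH2. Ki from Cheng-Prusoff using KD 0.0549 nM for [3H]bremazocine.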

For a further assay, the species on record is Cavia porcellus. The assay is described as follows: Potency was evaluated in guinea pig ileum relative to Dynorphin A. The class given is functional. The essentials:
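Isolated guinea pig ileum; agonist dose–response curves were determined. In the experiments using norbinaltorphimine, the antagonist was added to the tissue bath 10 min before the agonist dose–response curve was run.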

Assay [2] has as its target Delta-type opioid receptor (Rattus norvegicus, UniProt P33533). The assay is described as follows: Inhibition of [3H]DPDPE to opioid receptor delta of rat fore brain membranes was determined. The class given is cell membranes, Membrane. In outline: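 [3H]DPDPE displacement from rat forebrain membranes at 4 °C, peptidase inhibitors included. Nonspecific binding taken with 10 μM unlabeled DPDPE. Cheng-Prusoff Ki using KD 7.63 nM.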

Another assay addresses Mu-type opioid receptor (Rattus norvegicus, UniProt P33535). The assay is described as follows: Inhibition of [3H]DAMGO to opioid receptor mu of rat fore brain membranes was determined. It counts as cell membranes, Membrane. In outline:
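Rat forebrain membranes with [3H]DAMGO at 4 °C in presence of peptidase inhibitors. Nonspecific binding defined by 10 μM levorphanol. Ki derived via Cheng-Prusoff, KD 0.314 nM.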

For assay [3], the target named is Opioid receptor (mu and kappa) (Cavia porcellus, UniProt P41144+P97266). The assay is described as follows: Opioid receptor activity in guinea pig ileum. The class given is functional, tissue-based. The essentials: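 Isolated guinea pig ileum in tissue bath, agonist dose-response curves. When norbinaltorphimine was used, the antagonist was added 10 min before the agonist dose-response determination.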

For orientation: Ki means a measure of affinity in units of concentration, obtained from inhibition or displacement. The low end stands for tighter binding, the high end for weaker binding. A word on the IC50: it is the point on the concentration scale where inhibition reaches its midpoint. Low values mean inhibition by little substance, high ones a need for much substance.

Chain of Mu-type opioid receptor (P33535 whole entry): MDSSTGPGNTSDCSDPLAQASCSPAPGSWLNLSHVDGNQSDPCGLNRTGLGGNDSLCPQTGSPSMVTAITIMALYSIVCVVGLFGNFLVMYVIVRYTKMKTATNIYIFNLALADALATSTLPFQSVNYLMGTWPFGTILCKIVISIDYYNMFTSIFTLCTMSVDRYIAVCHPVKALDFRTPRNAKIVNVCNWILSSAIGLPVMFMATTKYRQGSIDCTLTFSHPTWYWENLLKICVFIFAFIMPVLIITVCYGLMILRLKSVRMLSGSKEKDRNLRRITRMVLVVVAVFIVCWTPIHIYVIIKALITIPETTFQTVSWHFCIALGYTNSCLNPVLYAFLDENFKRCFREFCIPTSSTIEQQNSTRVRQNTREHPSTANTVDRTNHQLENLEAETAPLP
Chain of Delta-type opioid receptor (P33533 whole entry): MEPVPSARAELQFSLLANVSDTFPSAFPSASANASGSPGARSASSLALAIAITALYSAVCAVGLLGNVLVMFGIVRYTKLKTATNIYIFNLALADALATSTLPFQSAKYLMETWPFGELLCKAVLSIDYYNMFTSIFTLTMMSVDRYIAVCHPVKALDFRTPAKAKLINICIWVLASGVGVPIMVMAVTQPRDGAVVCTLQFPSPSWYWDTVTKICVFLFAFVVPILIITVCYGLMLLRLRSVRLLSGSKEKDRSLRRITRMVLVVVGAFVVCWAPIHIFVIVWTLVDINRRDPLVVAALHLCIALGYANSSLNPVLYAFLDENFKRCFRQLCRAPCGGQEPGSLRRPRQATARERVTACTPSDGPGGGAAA
Chain of Kappa-type opioid receptor (P41144 whole entry): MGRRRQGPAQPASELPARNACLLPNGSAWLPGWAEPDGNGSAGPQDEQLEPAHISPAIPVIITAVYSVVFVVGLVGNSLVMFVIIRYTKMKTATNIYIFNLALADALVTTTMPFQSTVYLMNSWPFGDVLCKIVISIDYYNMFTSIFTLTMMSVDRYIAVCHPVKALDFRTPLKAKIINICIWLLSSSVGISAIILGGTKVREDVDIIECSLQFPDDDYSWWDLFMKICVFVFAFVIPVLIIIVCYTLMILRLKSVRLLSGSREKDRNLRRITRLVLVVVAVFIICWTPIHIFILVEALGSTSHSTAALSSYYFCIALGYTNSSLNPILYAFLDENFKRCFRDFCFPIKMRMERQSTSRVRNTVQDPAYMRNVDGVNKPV

For the compound `CC[C@H](C)[C@H](NC(=O)[C@H](CCCN=C(N)N)NC(=O)[C@H](CCCN=C(N)N)NC(=O)[C@H](CC(C)C)NC(=O)[C@H](Cc1ccccc1)NC(=O)CNC(=O)CNC(=O)[C@@H](N)Cc1ccc(O)cc1)C(=O)N[C@@H](CCCN=C(N)N)C(=O)N1CCC[C@H]1C(=O)N[C@@H](CCCCN)C(=O)N[C@@H](CC(C)C)C(=O)N[C@@H](CCCCNC(C)=O)C(N)=O`, the Ki worked out at 0.15 nM in assay [1], 4.6 nM in assay [2] and 0.061 nM on Mu-type opioid receptor. Also, the Relative potency in the assay filed under Cavia porcellus is given as 126%. Besides, the concentration for half-maximal inhibition (IC50) in assay [3] worked out at 0.19 nM.

As for `CC[C@H](C)[C@H](NC(=O)[C@H](CCCN=C(N)N)NC(=O)[C@H](CCCN=C(N)N)NC(=O)[C@H](CC(C)C)NC(=O)[C@H](Cc1ccccc1)NC(=O)CNC(=O)CNC(=O)[C@@H](N)Cc1ccc(O)cc1)C(=O)N[C@@H](CCCN=C(N)N)C(=O)N1CCC[C@H]1C(=O)N[C@@H](CCCCN)C(=O)N[C@@H](CC(C)C)C(=O)N[C@@H](CCCCN)C(N)=O`, the inhibitory constant (Ki) turned out to be 0.023 nM in assay [1], 1.9 nM in assay [2] and 0.4 nM on Mu-type opioid receptor. For the same compound, the Relative potency in the assay filed under Cavia porcellus is reported as 100%. In assay [3], the IC50 turned out to be 0.24 nM.

Consider `CC[C@H](C)[C@H](NC(=O)[C@H](CCCN=C(N)N)NC(=O)[C@H](CCCN=C(N)N)NC(=O)[C@H](CC(C)C)NC(=O)[C@H](Cc1ccccc1)NC(=O)CNC(=O)CNC(=O)[C@@H](N)Cc1ccc(O)cc1)C(=O)N[C@@H](CCCN=C(N)N)C(=O)N1CCC[C@H]1C(=O)N[C@@H](CCCCNC(C)=O)C(=O)N[C@@H](CC(C)C)C(=O)N[C@@H](CCCCN)C(N)=O`, for which the results for the Ki (in assay [1]; in assay [2]; at Mu-type opioid receptor) were 0.053 nM, 0.45 nM and 0.03 nM, respectively. Besides, the Relative potency in the assay listed under Cavia porcellus was found to be 148%. The same compound came in with a concentration for half-maximal inhibition (IC50) in assay [3] of 0.16 nM.

Turning to `CC[C@H](C)[C@H](NC(=O)[C@H](CCCN=C(N)N)NC(=O)[C@H](CCCN=C(N)N)NC(=O)[C@H](CC(C)C)NC(=O)[C@H](Cc1ccccc1)NC(=O)CNC(=O)CNC(=O)[C@@H](N)Cc1ccc(O)cc1)C(=O)N[C@@H](CCCCNC(C)=O)C(=O)N1CCC[C@H]1C(=O)N[C@@H](CCCCN)C(=O)N[C@@H](CC(C)C)C(=O)N[C@@H](CCCCN)C(N)=O`, the inhibition constant (Ki) in assay [1] is 0.0042 nM; in assay [2], 1.3 nM; on Mu-type opioid receptor, 0.043 nM. Moreover, the Relative potency in the assay listed under Cavia porcellus was determined as 91%. The half-maximal inhibitory concentration (IC50) in assay [3] is recorded as 0.26 nM.

H-YGGFLK(Ac)RIRPKLK-NH2: the Ki in assay [1] stood at 0.024 nM; in assay [2], 0.42 nM; on Mu-type opioid receptor it was 0.018 nM. In addition, the Relative potency in the assay filed under Cavia porcellus turned out to be 37%. The concentration for half-maximal inhibition (IC50) in assay [3] stood at 0.64 nM.

“H-YGGFLKRIRPKLK-NH2 [listing 1 of 2 here]” had a Relative potency in the assay filed under Cavia porcellus of 94%. The compound further had a half-maximal inhibitory concentration (IC50) in assay [3] of 0.25 nM.

Take “H-YGGFLKRIRPKLK-NH2 [listing 2 of 2 here]”: the Ki turned out to be 0.02 nM in assay [1], 5.9 nM in assay [2] and 0.075 nM at Mu-type opioid receptor.

As to H-YGGFLRK(Ac)IRPKLK-NH2, the figures for the Ki (in assay [1]; in assay [2]; at Mu-type opioid receptor) were 0.14 nM, 1.1 nM and 0.18 nM, respectively. For the same compound, the Relative potency in the assay listed under Cavia porcellus is given as 69%. The same compound gave an IC50 in assay [3] of 0.34 nM.

With “H-YGGFLRKIRPKLK-NH2 [listing 1 of 2 here]”, the Relative potency in the assay listed under Cavia porcellus was 122%. In addition, the IC50 in assay [3] stood at 0.19 nM.

“H-YGGFLRKIRPKLK-NH2 [listing 2 of 2 here]”: the Ki in assay [1] was determined as 0.021 nM; in assay [2], 1.6 nM; on Mu-type opioid receptor, 0.055 nM.

In the assay filed under Cavia porcellus, “H-YGGFLRRIKPKLK-NH2 [listing 1 of 2 here]” displayed a Relative potency of 89%. In assay [3], the concentration for half-maximal inhibition (IC50) amounted to 0.27 nM.

“H-YGGFLRRIKPKLK-NH2 [listing 2 of 2 here]”: the inhibitory constant (Ki) in assay [1] came out at 0.0067 nM; in assay [2], 1.9 nM; on Mu-type opioid receptor, 0.046 nM.
